# Experimental data as given in ChEMBL document CHEMBL1123885, “Analogues of 3-ethyl-3-(4-pyridyl)piperidine-2,6-dione as selective inhibitors of aromatase: derivatives with variable 1-alkyl and 3-alkyl substituents” (J Med Chem, 1987).
# Key:
# [1] = Partition coefficient (logP); type: physicochemical; conditions: octanol/water
# [2] = molecular target: T1, Cholesterol side-chain cleavage enzyme, mitochondrial (Bos taurus, UniProt P00189); assay: Inhibition of bovine desmolase, cytochrome P450 11A1; NI = No Inhibition at maximum concentration tested
# T1 sequence (P00189 whole entry): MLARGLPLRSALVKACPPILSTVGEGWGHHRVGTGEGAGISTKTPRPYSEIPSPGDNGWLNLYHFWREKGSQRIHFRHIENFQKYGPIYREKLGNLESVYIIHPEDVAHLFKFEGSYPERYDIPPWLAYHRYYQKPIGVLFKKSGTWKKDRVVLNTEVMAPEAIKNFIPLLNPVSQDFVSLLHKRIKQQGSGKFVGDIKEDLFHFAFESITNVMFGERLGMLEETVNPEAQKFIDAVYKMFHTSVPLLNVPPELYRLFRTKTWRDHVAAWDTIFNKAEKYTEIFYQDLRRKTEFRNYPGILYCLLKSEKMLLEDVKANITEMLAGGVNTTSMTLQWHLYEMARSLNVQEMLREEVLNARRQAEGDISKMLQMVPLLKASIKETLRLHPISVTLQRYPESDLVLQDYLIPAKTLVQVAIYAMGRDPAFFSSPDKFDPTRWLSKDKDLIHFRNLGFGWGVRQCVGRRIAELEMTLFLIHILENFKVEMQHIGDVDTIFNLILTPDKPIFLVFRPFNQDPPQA
# Outline: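 Bovine adrenal cortex mitochondrial fraction as side-chain cleavage enzyme. […] Released [14C]isocaproic acid passes through alumina, which retains the steroid; eluate radioactivity is counted. Compound tested at 5, 10, 20 and 50 μg/mL. IC50 is the concentration that halves control activity, extrapolated when above the top concentration. "None" means no inhibition at the maximum tested.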
# Aromatase = molecular target: T2, Aromatase (Homo sapiens, UniProt P11511)
# T2 sequence (P11511 whole entry): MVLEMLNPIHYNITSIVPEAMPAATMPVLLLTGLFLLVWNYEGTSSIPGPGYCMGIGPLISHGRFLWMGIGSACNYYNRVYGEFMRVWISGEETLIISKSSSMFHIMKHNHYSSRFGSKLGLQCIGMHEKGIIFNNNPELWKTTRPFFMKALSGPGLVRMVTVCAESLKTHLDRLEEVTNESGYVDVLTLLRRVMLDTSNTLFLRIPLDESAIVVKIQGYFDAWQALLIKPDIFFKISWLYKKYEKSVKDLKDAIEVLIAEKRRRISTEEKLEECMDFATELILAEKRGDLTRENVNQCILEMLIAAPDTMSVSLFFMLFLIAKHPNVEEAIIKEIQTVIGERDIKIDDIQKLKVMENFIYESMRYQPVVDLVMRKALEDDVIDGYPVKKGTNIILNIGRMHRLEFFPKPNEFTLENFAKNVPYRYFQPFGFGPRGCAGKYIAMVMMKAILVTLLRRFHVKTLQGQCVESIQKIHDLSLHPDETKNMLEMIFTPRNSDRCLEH
logP [1],IC50 [2],IC50 (Aromatase) [µM],Compound
1.13,No inhibition,,CCCC1(c2ccncc2)CCC(=O)NC1=O (stereo not given)
2.26,No inhibition,2.5,CCCCCC1(c2ccncc2)CCC(=O)NC1=O (stereo not given)
,No inhibition,,CCCCCCN1C(=O)CCC(CC)(c2ccncc2)C1=O (stereo not given)
,No inhibition,,CC1(c2ccncc2)CCC(=O)NC1=O (stereo not given)
2.18,No inhibition,,CCCN1C(=O)CCC(CC)(c2ccncc2)C1=O (stereo not given)
2.94,No inhibition,3.6,CCCCCCC1(c2ccncc2)CCC(=O)NC1=O (stereo not given)
2.76,No inhibition,,CCCCN1C(=O)CCC(CC)(c2ccncc2)C1=O (stereo not given)
1.64,No inhibition,,CCN1C(=O)CCC(CC)(c2ccncc2)C1=O (stereo not given)
,No inhibition,,CCC1(c2ccncc2)CCC(=O)N(C)C1=O (stereo not given)
,No inhibition,,CCCCC1(c2ccncc2)CCC(=O)NC1=O (stereo not given)
,,3.2,CCCCCCCC1(c2ccncc2)CCC(=O)NC1=O (stereo not given)
0.58,,,CCC1(c2ccncc2)CCC(=O)NC1=O (stereo not given) [ROGLETIMIDE]
